Assays:
HepG2 [1] = test: Drug metabolism in human HepG2 cells assessed as HPMPAp uptake at 10 uM after 48 hrs; type: ADME, cell-based; conditions: hepg2, 48 h
HepG2 [2] = test: Drug metabolism in human HepG2 cells assessed as unidentified metabolite uptake at 10 uM after 24 hrs; type: ADME, cell-based; conditions: hepg2, 24 h
Method in brief: (§1)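 Nearly confluent HepG2 flasks got 14C-labeled drug (final 10 µM, 50 mCi/mmol) for 24 h. Cells were washed with cold PBS, lysed in water by two freeze-thaw cycles and sonication, then extracted with cold TCA (8% final) and centrifuged at 4°C. Supernatant was counted and analyzed by SAX ion-exchange HPLC, with metabolites assigned by retention versus reference standards.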

HepG2 [3] = test: Drug metabolism in human HepG2 cells assessed as HPMPApp uptake at 10 uM after 48 hrs; type: ADME, cell-based; conditions: hepg2, 48 h
HepG2 [4] = test: Drug metabolism in human HepG2 cells assessed as unidentified metabolite uptake at 10 uM after 48 hrs; type: ADME, cell-based; conditions: hepg2, 48 h
[5] = Selectivity index, ratio of CC50 for human HepG2(2.2.15) cells to EC50 for HBV infected in human HepG2(2.2.15) cells
Method in brief: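 Ratio from two 2.2.15 readouts after nine daily doses in RPMI/2% FBS. Extracellular HBV DNA was measured by quantitative blot hybridization and cytotoxicity by neutral red uptake (three cultures per concentration), both 24 h after the final dose.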

Hepatitis B virus [6] = test: Antiviral activity against HBV infected in human HepG2(2.2.15) cells assessed as decrease in extracellular viral DNA level after 24 hrs by blot hybridization assay; type: functional, organism-based; conditions: HepG2 2.2.15, 24 h
Method in brief: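 Confluent 2.2.15 cells in RPMI 1640 with 2% FBS got nine consecutive daily doses, with medium replaced daily with drug-containing medium. Six wells per concentration over two replicate plates. Cells were pelleted from the medium, which was kept at 4°C and not frozen. Extracellular HBV DNA was quantified by blot hybridization 24 h after the last dose.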

[7] = Cytotoxicity against human HepG2(2.2.15) cells after 24 hrs by neutral red assay; type: cell-based
Method in brief: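 2.2.15 cells, RPMI 1640 with 2% FBS, dosed daily for nine consecutive days. Viability was read by neutral red uptake, absorbance of internalized dye at 510, 24 h after the last treatment, three cultures per concentration.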

HepG2 [8] = test: Drug metabolism in human HepG2 cells assessed as HPMPApp uptake at 10 uM after 24 hrs; type: ADME, cell-based; conditions: hepg2, 24 h; method in brief: as §1
HepG2 [9] = test: Drug metabolism in human HepG2 cells assessed as HPMPAp uptake at 10 uM after 24 hrs; type: ADME, cell-based; conditions: hepg2, 24 h; method in brief: as §1
HepG2 [10] = test: Drug metabolism in human HepG2 cells assessed as HPMPA uptake at 10 uM after 24 hrs; type: ADME, cell-based; conditions: hepg2, 24 h; method in brief: as §1
HepG2 [11] = test: Drug metabolism in human HepG2 cells assessed as HPMPA uptake at 10 uM after 48 hrs; type: ADME, cell-based; conditions: hepg2, 48 h
Hepatitis B virus [12] = test: Antiviral activity against HBV harboring RNA polymerase N236T mutant gene infected in human HuH7 cells assessed as decrease in viral transient transfection […]; type: functional, organism-based; conditions: Huh-7
Method in brief: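 Lamivudine- and adefovir-resistant HBV mutants introduced into Huh7 cells by transient transfection. Compounds were tested in a 5-day assay.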

Hepatitis B virus [13] = test: Antiviral activity against HBV infected in transgenic mouse assessed as decrease in liver viral DNA level at 4 mg/kg, po administered daily for 14 days measured post last dose; type: functional; conditions: for ED50: Hepatitis B virus, Liver, 336 h; for ED90: dose 4 mg/kg
Method in brief: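 Homozygous male and female HBV transgenic mice (founder 1.3.32; 22.2 ± 2.8 g) received drug in distilled water by oral gavage, 0.1 ml/10 g, at 7 µmol/kg (4 mg/kg) daily for 14 days. About 0.1 g liver was lysed at necropsy, and DNA was extracted with phenol-chloroform. HBV DNA was measured by qPCR normalized to GAPDH, using duplicate CTs against a dilution standard curve, in relative units/µg cell DNA.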

Hepatitis B virus [14] = test: Antiviral activity against wild type HBV infected in human HuH7 cells assessed as decrease in viral transient transfection after 5 days; conditions: Huh-7, 5 days
Hepatitis B virus [15] = test: Antiviral activity against HBV harboring RNA polymerase L180M mutant gene infected in human HuH7 cells assessed as decrease in viral transient transfection after 5 days; conditions: Huh-7, 5 days
Hepatitis B virus [16] = test: Antiviral activity against HBV harboring RNA polymerase M204I mutant gene infected in human HuH7 cells assessed as decrease in viral transient transfection after 5 days; conditions: Huh-7, 5 days
Hepatitis B virus [17] = test: Antiviral activity against HBV harboring RNA polymerase L180M/M204V mutant gene infected in human HuH7 cells assessed as decrease in viral transient transfection after 5 days; conditions: Huh-7, 5 days
Hepatitis B virus [18] = test: Antiviral activity against HBV harboring RNA polymerase M204V mutant gene infected in human HuH7 cells assessed as decrease in viral transient transfection after 5 days; conditions: Huh-7, 5 days

| SMILES | Selectivity Index [5] | EC50 (Hepatitis B virus [6]) [µM] | EC90 (Hepatitis B virus [6]) [µM] | CC50 at 24 h [7] [µM] | EC50 (Hepatitis B virus [12]) [µM] | EC90 (Hepatitis B virus [12]) [µM] | ED50 (Hepatitis B virus [13]) [µmol/kg] | ED90 (Hepatitis B virus [13]) [µmol/kg] | EC90 (Hepatitis B virus [14]) [µM] | EC50 (Hepatitis B virus [15]) [µM] | EC90 (Hepatitis B virus [15]) [µM] | EC50 (Hepatitis B virus [16]) [µM] | EC90 (Hepatitis B virus [16]) [µM] | EC50 (Hepatitis B virus [17]) [µM] | EC90 (Hepatitis B virus [17]) [µM] | EC50 (Hepatitis B virus [18]) [µM] | EC90 (Hepatitis B virus [18]) [µM] | further results |
| --- | --- | --- | --- | --- | --- | --- | --- | --- | --- | --- | --- | --- | --- | --- | --- | --- | --- | --- |
| Nc1ncnc2c1ncn2C[C@@H](CO)OCP(=O)(O)O | >60 | 1.2 | 5.05 | > 300 |  |  |  |  |  |  |  |  |  |  |  |  |  | Drug uptake (HepG2 [1]): 70 pmol; Drug uptake (HepG2 [2]): 33 pmol; Drug uptake (HepG2 [3]): 13 pmol; Drug uptake (HepG2 [4]): 62 pmol; Drug uptake (HepG2 [8]): 34 pmol; Drug uptake (HepG2 [9]): 27 pmol; Drug uptake (HepG2 [10]): 26 pmol; Drug uptake (HepG2 [11]): 10 pmol |
| CC(C)(C)C(=O)OCOP(=O)(COCCn1cnc2c(N)ncnc21)OCOC(=O)C(C)(C)C [ADEFOVIR DIPIVOXIL] |  |  |  |  | 14 | 52 | 0.2 | 3.6 | 7 | 2.6 | 7.3 | 2.4 | 8 | 2.5 | 7.6 | 1.5 | 7.2 | EC50 (Hepatitis B virus [14]): 2 µM |
| CCCCCCCCCCCCCCCCCCOCCOP(=O)(O)CO[C@H](CO)Cn1cnc2c(N)ncnc21 | >1422 | 0.076 | 0.211 | > 300 |  |  | 0.35 | 6.91 |  |  |  |  |  |  |  |  |  |  |
| Nc1ccn([C@@H]2CS[C@H](CO)O2)c(=O)n1 [LAMIVUDINE] |  |  |  |  | 0.3 | 1.5 |  |  | 3 | 16 | 41 | > 100 | > 100 | > 100 | > 100 | > 100 | > 100 |  |
| CC(C)CCCCCCCCCCCCCCOCCCOP(=O)(O)CO[C@H](CO)Cn1cnc2c(N)ncnc21 | >1657 | 0.059 | 0.181 | > 300 |  |  | 0.082 | 2.96 |  |  |  |  |  |  |  |  |  |  |

Source: ChEMBL document CHEMBL1649503, “Alkoxyalkyl esters of 9-(s)-(3-hydroxy-2-phosphonomethoxypropyl) adenine are potent and selective inhibitors of hepatitis B virus (HBV) replication in vitro and in HBV transgenic mice in vivo” (Antimicrob Agents Chemother, 2009)
